The source made the active and inactive calls. No cut-off for these calls is given here.

Experiment [1] relates to Trichoderma viride. Kind of experiment: Fungicidal activity against Trichoderma viride CECT 2423 at 20 ug/disk after 48 hrs by agar diffusion assay. As to conditions: CECT 2423, 48 h, read-out: IZ. It counts as functional. The gist of the method: (§1)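 Fungi were grown on PDA for 7 days at 28 °C and suspended in 0.05% Tween 80 to about 10^6 conidia/mL. 1 mL was mixed into 15 mL PDA. Four 0.5 cm paper disks carrying compound were placed on the set agar. Solvent-only disks served as negative control. The inhibition zone (mm) around each disk was measured. Values are the mean of three independent experiments.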

In experiment [2] the test system is Aspergillus parasiticus. Kind of experiment: Fungicidal activity against Aspergillus parasiticus CECT 2681 at 20 ug/disk after 48 hrs by agar diffusion assay. It counts as functional. As to conditions: CECT 2681, 48 h, read-out: IZ. The gist of the method:
as §1
A general note: A growth-free zone around the sample is the usual read-out of agar diffusion tests.

The subject of experiment [3] is Phytophthora citrophthora. Kind of experiment: Fungicidal activity against Phytophthora citrophthora CECT 2353 at 30 ug/disk after 48 hrs by agar diffusion assay. It counts as functional. To be noted: CECT 2353, 48 h, read-out: IZ. The gist of the method: as §1
The test system of experiment [4] is Fusarium culmorum. Kind of experiment: Fungicidal activity against Fusarium culmorum CCM 172 at 0.2 mg/disk after 48 hrs by agar diffusion assay. It counts as functional. The gist of the method: (§2)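 Fungi were grown 7 days at 28 °C on PDA, then suspended in 0.05% Tween 80 in sterile water to about 10^6 conidia/mL. 1 mL was mixed into 15 mL PDA. After setting, four 0.5 cm paper disks impregnated with test product were added. Controls were solvent-only disks and benomyl disks, dosed per fungus. The read-out was the no-growth inhibition zone (mm), as the mean ± SE of three independent experiments.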

In experiment [5] the test system is Geotrichum candidum. Kind of experiment: Fungicidal activity against Geotrichum candidum CCM 245 at 0.2 mg/disk after 48 hrs by agar diffusion assay. It counts as functional. The essentials: as §2
A further experiment concerns Bacillus cereus. Kind of experiment: Bactericidal activity against Bacillus cereus CECT 148 at 0.3 mg/disk after 24 hrs by agar diffusion assay. It counts as functional, organism-based. The gist of the method: (§3)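 Each bacterium, kept as 24-h cultures on solid-medium slants, was reactivated in Nutrient Broth for 24 h at 28 or 37 °C depending on species. 1 mL of this suspension was plated and overlaid with 15 mL Plate Count Agar. Once the agar solidified, five paper disks loaded with test product were applied. Plates were incubated 24 h in the dark at 28 or 37 °C by species.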

In experiment [6] the test system is Fusarium culmorum. Kind of experiment: Fungicidal activity against Fusarium culmorum CCM 172 at […] after 48 hrs by agar diffusion assay. It counts as functional, organism-based. To be noted: 0.4 mg/disk. The gist of the method: as §2
The subject of experiment [7] is Escherichia coli. Kind of experiment: Bactericidal activity against Escherichia coli CECT 405 at 0.3 mg/disk after 24 hrs by agar diffusion assay. It counts as functional, organism-based. The gist of the method: as §3
For the next experiment, the system named is Salmonella typhi. Kind of experiment: Bactericidal activity against Salmonella typhi CECT 409 at 0.3 mg/disk after 24 hrs by agar diffusion assay. As to conditions: Salmonella enterica subsp. enterica serovar Typhi. It counts as functional, organism-based. The gist of the method: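 Bacteria from 24-h slant cultures reactivated in Nutrient Broth for 24 h at 28 or 37 °C depending on strain. 1 mL of suspension was placed in a plate and overlaid with 15 mL Plate Count Agar. After solidification, five paper disks loaded with compound were applied. Plates were incubated 24 h in the dark at 28 or 37 °C depending on strain.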

Experiment [8] deals with Phytophthora citrophthora. Kind of experiment: Fungicidal activity against Phytophthora citrophthora CECT 2353 at 0.4 mg/disk after 48 hrs by agar diffusion assay. It counts as functional, organism-based. The gist of the method:
as §2

For experiment [9], the system named is Escherichia coli. Kind of experiment: Bactericidal activity against Escherichia coli CECT 100 at 0.3 mg/disk after 24 hrs by agar diffusion assay. It counts as functional, organism-based. The gist of the method:
as §3

Experiment [10] has as its system Trichoderma viride. Kind of experiment: Fungicidal activity against Trichoderma viride CECT 2423 at 0.4 mg/disk after 48 hrs by agar diffusion assay. It counts as functional, organism-based. The essentials: as §2
The subject of a further experiment is Enterococcus faecalis. Kind of experiment: Bactericidal activity against Enterococcus faecalis CECT 481 at 0.3 mg/disk after 24 hrs by agar diffusion assay. It counts as functional, organism-based. The gist of the method:
as §3

For another experiment, the system named is Staphylococcus aureus. Kind of experiment: Bactericidal activity against Staphylococcus aureus CECT 86 at 0.3 mg/disk after 24 hrs by agar diffusion assay. It counts as functional, organism-based. The essentials: as §3
In experiment [11] the test system is Pectobacterium carotovorum. Kind of experiment: Bactericidal activity against Erwinia carotovora CECT 225 at 0.3 mg/disk after 24 hrs by agar diffusion assay. It counts as functional, organism-based. The gist of the method: as §3
Experiment [12] concerns Geotrichum candidum. Kind of experiment: Fungicidal activity against Geotrichum candidum CCM 245 at 0.4 mg/disk after 48 hrs by agar diffusion assay. It counts as functional, organism-based. The gist of the method:
as §2

Experiment [13] concerns Aspergillus parasiticus. Kind of experiment: Fungicidal activity against Aspergillus parasiticus CECT 2681 at 0.4 mg/disk after 48 hrs by agar diffusion assay. It counts as functional, organism-based. The essentials: as §2

Take `CCCCNC(=O)n1c(NC(=O)OC)nc2ccccc21` [BENOMYL]: the zone of inhibition at 20 µg/disc in the experiment on Trichoderma viride [1] and in the experiment with Aspergillus parasiticus [2] was 29.3 mm each time. In addition, the zone of inhibition at 30 µg/disc in [3] was 44.3 mm. The entries for the “inhibition zone (IZ)” value in the experiment on Fusarium culmorum [4] and in the experiment with Geotrichum candidum [5] were 27.66 mm and 0 mm, respectively.
On to `COc1cc2c(cc1OC)C1CCC(=O)N1CC2` (configuration not stated), for which the outcome in the experiment on Bacillus cereus, with Escherichia coli [7], in the experiment with Salmonella typhi, with Escherichia coli [9], in the experiment on Enterococcus faecalis and in the experiment with Staphylococcus aureus was Active. For the same compound, in [11], the result was Active. Further, the outcome (with Fusarium culmorum [6]; in experiment [8]; with Trichoderma viride [10]; with Geotrichum candidum [12]; in the experiment on Aspergillus parasiticus [13]) was inactive.
